Source: PubChem BioAssay
In the library only some 3.5% were active in any assay of this set; here they are far more common.
RGS4 pot: potentiators or activators of RGS4. AID 463111. HEK293 M3R/inducible RGS4, carbachol calcium flux Fluo4; hits give low values. actives 0.92% (n = 310,000). B-score at 10 µM;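 active means B-score of the integrated calcium signal more than 4 SD below the library mean, with starting fluorescence not abnormally high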;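 further: negative B-score means reduced calcium response which marks RGS4 activation or potentiation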
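Detection: kinetic calcium fluorescence imaging with Fluo4-AM dye, 2 µM / Material: HEK293 cells with stable M3R and inducible RGS4 / Schedule: recording 10 s baseline at 1 Hz, 100 s post-agonist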
MrgX1 antag: antagonists of human MrgX1 receptor; Q96LB2; MRGX1-HEK293 calcium flux, Fluo-4, BAM8-22 antagonism; hits give low values; AID 588676; B-score at 10 µM; actives 1.3% (n = 310,000);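 active means calcium-response B-score plate-corrected more than 3 library SD below zero, starting fluorescence within 5 deviations, no agonist response on first addition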;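 further: peak minus trough fluorescence over baseline after final BAM8-22 challenge near maximal dose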
Target sequence (Q96LB2 whole entry, looked up): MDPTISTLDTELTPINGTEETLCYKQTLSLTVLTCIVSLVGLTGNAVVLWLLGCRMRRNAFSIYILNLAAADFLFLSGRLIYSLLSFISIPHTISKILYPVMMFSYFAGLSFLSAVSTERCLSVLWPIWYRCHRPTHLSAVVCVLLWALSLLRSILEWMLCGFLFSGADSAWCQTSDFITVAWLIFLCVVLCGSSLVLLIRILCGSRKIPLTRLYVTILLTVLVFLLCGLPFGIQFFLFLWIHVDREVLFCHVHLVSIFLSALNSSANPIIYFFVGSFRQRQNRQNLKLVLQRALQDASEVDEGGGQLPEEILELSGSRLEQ
MrgX1 PAM: human MrgX1 positive allosteric modulation, primary screen | Q96LB2 | MrgX1-HEK293, Fluo-4 calcium flux, FDSS; hits give high values | B-score at 10 µM | actives 0.63% (n = 310,000);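 active means plate-corrected calcium response at least 3 library SD above typical, normal starting fluorescence, not activating the receptor alone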;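 further: compound read alongside a low EC10 to EC30 dose of BAM8-22 agonist; peak minus trough fluorescence over baseline measured at the second addition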
RGS4 block: human RGS4 inhibition; AID 463165; B-score at 10 µM; actives 0.45% (n = 310,000); HEK293 M3R/RGS4 inducible, Fluo-4 calcium flux; hits give high values; triggered by carbachol at its EC20;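 active means B-score, a plate-corrected calcium signal, over three deviations above library mean, with baseline fluorescence within five deviations of library mean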;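 further: RGS4 expression induced by doxycycline in cells with stable M3 receptor; B-score is computed from the integrated fluorescence ratio over baseline after carbachol; higher B-score means a larger calcium signal and so more RGS4 inhibition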
Target sequence (P49798 whole entry, looked up): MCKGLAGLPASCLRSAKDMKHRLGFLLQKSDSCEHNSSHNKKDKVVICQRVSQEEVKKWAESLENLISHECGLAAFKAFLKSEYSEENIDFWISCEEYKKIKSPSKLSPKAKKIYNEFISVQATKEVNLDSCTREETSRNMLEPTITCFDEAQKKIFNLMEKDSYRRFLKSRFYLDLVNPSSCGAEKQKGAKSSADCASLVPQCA
MrgX1 agonist: activates human MrgX1 receptor signaling | Q96LB2 | MrgX1-HEK293 cells, Fluo-4 calcium fluorescence, agonist mode; hits give high values | B-score at 10 µM | actives 0.44% (n = 310,000);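 active means calcium response B-score plate-corrected fluorescence ratio at least 3 library SD, with starting fluorescence B-score inside 5 SD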
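Material: MrgX1-expressing HEK293 cells / Dosing: compound as first of three additions / Incubation: overnight seeding, then 1 h dark dye loading / Signal: Fluo-4 NW calcium fluorescence / Evaluation: B-scored fluorescence response ratio / Benchmarks: positive and negative control wells on each plate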
MrgX1 ant reconf: confirmation of human MrgX1 receptor antagonists | shares compounds with MrgX1 antag | MrgX1-HEK293, BAM8-22 calcium flux, Fluo-4; hits give low values | remaining BAM8-22 calcium response % of control (hits give low values), % at 10 µM | actives 19% (n = 2,300) | AID 602420;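 active means remaining agonist calcium response no higher than 100% minus 3 SD of agonist-only control wells, with starting fluorescence near control levels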;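 further: agonist BAM8-22 given at a near maximal EC90 to ECmax level; peak minus minimum fluorescence divided by baseline after agonist addition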
HEK293 Ca flux: counter-screen for MrgX1 antagonists: effect in parental HEK293 cells; AID 624111; shares compounds with MrgX1 antag; actives 2% (n = 4,000); Fluo-4 calcium fluorescence, FDSS; fluorescence ratio F(max-min)/F0 at 10 µM;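 active means duplicate-averaged calcium fluorescence ratio at least three times the standard deviation of buffer wells, a nonspecific response in parental cells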
HEK293 Ca counter: counter-screen for MrgX1 allosteric activators: effect in parental HEK293 cells. shares compounds with MrgX1 antag. parental HEK293 calcium flux, Fluo-4 fluorescence ratio; hits give high values. fluorescence ratio F(max-min)/F0 at 10 µM. actives 0.4% (n = 4,000). AID 624114;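 active means calcium fluorescence ratio, averaged over duplicates, at least 3 SD of the buffer-well ratio, meaning a nonspecific response in receptor-free cells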;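 further: untransfected parental HEK293 lacking MrgX1 used as counterscreen for MrgX1 allosteric activators; fluorescence change taken during the second addition on a kinetic imager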
HEK293 Ca cntr2: MrgX1 activator counter-screen hit in parental HEK293 cells; shares compounds with MrgX1 antag; Fluo-4 calcium fluorescence (FDSS); hits give high values; fluorescence ratio F(max-min)/F0 at 10 µM; actives 8.7% (n = 4,000);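 active means calcium fluorescence ratio at least three times the spread of buffer wells, meaning a non-specific response in parental cells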
* = called active by the depositor; i = inactive; / = no result given.

SMILES | RGS4 pot | MrgX1 antag | MrgX1 PAM | RGS4 block | MrgX1 agonist | MrgX1 ant reconf | HEK293 Ca flux | HEK293 Ca counter | HEK293 Ca cntr2
FC(F)(F)c1cccc(NC(=S)NCc2ccccc2)c1 | i | -5.36* | i | i | i | i | i | i | 57.7*
COc1ccccc1OCC(=O)Nc1ccc(S(=O)(=O)NC(C)=O)cc1 | i | -6.7* | i | i | i | i | i | i | i
CCC(C)Sc1nc2c(cnn2-c2ccc(C)cc2)c(=O)[nH]1 (stereo not given) | i | i | i | i | i | / | / | / | /
Cc1cccc(N(CC(=O)NC2CCCCC2)C(=O)c2c(C)noc2C)c1 | i | -6.55* | i | i | i | i | i | i | i
COCCNC(=S)N1CCC(C(=O)c2ccc(C)cc2)CC1 | i | i | i | i | i | / | / | / | /
CC(=O)c1ccc(OCCCCOc2ccc(C(C)=O)cc2)cc1 | i | i | i | i | i | / | / | / | /
C=C(C)COc1ccc(-c2[nH]ncc2Oc2ccccc2OC)c(O)c1 | i | i | i | i | i | / | / | / | /
N/C(Cc1ccc(Cl)c(Cl)c1)=N\OC(=O)c1cccs1 | i | i | i | i | i | / | / | / | /
CCOc1ccc(C(=O)NCC(=O)OCC(=O)N2CCCC2)cc1 | i | i | i | i | i | / | / | / | /
COc1ccccc1N1N=C(c2ccc([N+](=O)[O-])cc2)CC1c1ccccc1 (stereo not given) | i | -15.4* | i | i | i | i | 0.692* | i | i
O=C(CSc1n[nH]c(=O)n1C1CC1)Nc1ccccc1 | i | i | i | i | i | / | / | / | /
CCOC(=O)CCc1c(C)nc2cc(-c3ccc(Cl)cc3)[nH]n2c1=O | i | -5.99* | i | i | i | i | i | i | i
O=C(CCN1CCC(c2ccccc2)C1)c1ccccc1 (stereo not given) | i | -5.19* | i | i | i | i | i | i | i
CCOC(=O)C(NC(=O)c1ccccc1)(Nc1nnc(C)s1)C(F)(F)F (stereo not given) | i | -8.7* | i | i | i | i | i | i | i
O=C(Nc1ccc(Cl)c(Cl)c1)Nc1ccccc1O | i | -5.49* | i | i | i | i | i | i | i
Cc1ccc(CS(=O)Cc2ccc(C(=O)NCCc3ccccc3)o2)cc1 (stereo not given) | i | i | i | i | i | / | / | / | /
CC(C)(C)c1ccc(OCCCN2CCCC2)cc1 | i | i | i | i | i | / | / | / | /
CCn1ccnc1CN1CCN(CC(C)C)C(CCO)C1 (stereo not given) | i | i | i | i | i | / | / | / | /
COc1ccc(Cl)cc1NS(=O)(=O)N1CCOCC1 | i | -6.22* | i | i | i | i | i | i | i
C/C(=N\NC(=O)CNc1ccccc1)c1ccccc1 | i | i | i | i | i | / | / | / | /
Cc1cc(C)n2c(=O)c3ccc(Cl)cc3nc2c1C#N | i | -5.8* | i | i | i | i | i | i | i
CCOc1ccc2nc(NC(=O)CN3CCC(n4nnc5cc(F)ccc54)CC3)sc2c1 | i | i | i | i | i | / | / | / | /
CS(=O)(=O)N(Cc1ccc(C(=O)N2CCc3ccccc3C2)cc1)c1ccccc1 | i | -7.53* | i | i | i | i | i | i | i
CC(C)c1nnc(NC(=O)c2nc(S(=O)(=O)Cc3ccccc3)ncc2Cl)s1 | i | -5.27* | i | i | i | 81.2%* | i | i | i
CC(C)CN(C(=O)CN(C)C(=O)c1ccco1)c1c(N)n(CC(C)C)c(=O)[nH]c1=O | i | i | i | i | i | / | / | / | /
SMILES | RGS4 pot | MrgX1 antag | MrgX1 PAM | RGS4 block | MrgX1 agonist | MrgX1 ant reconf | HEK293 Ca flux | HEK293 Ca counter | HEK293 Ca cntr2
Cc1cc(/C=C2\SC(=S)N(C)C2=O)c(C)n1-c1ccc(O)cc1 | i | -11.3* | i | i | i | i | i | i | i
O=[N+]([O-])c1cnc(Nc2ccccc2)nc1Nc1ccccc1 | i | i | i | i | i | / | / | / | /
O=c1cc(N2CCCCC2)nc2n1CCCS2 | i | -5.41* | i | i | i | i | i | i | i
Cc1ccsc1C(=O)NC(C)c1ccccc1 (stereo not given) | i | i | i | i | i | / | / | / | /
N#Cc1ccccc1S(=O)(=O)N1CCN(CC(=O)NC(=O)NC2CCCCC2)CC1 | i | -6.33* | i | i | i | i | i | i | i
O=C(CSc1nnc(-c2cccc(F)c2)o1)N1CCCC1 | i | i | i | i | i | / | / | / | /
CCCn1cc(SCC(=O)NCc2ccco2)c2ccccc21 | i | -9.03* | i | i | i | i | i | i | i
O=C1C(=O)N(CC2CCCO2)C(c2ccco2)/C1=C(/O)c1ccc(F)cc1 (stereo not given) | i | i | i | i | i | / | / | / | /
COc1ccc(/C=C/C(=O)CC(O)(c2ccccc2)C(F)(F)F)cc1 (stereo not given) | i | i | i | i | i | / | / | / | /
CCOC(=O)Cc1nnc(Nc2cccc(O)c2)c2ccccc12 | i | -6.32* | i | i | i | i | i | i | i
COc1ccc(Cl)cc1N(CC(=O)N1CCCCCC1)S(C)(=O)=O | i | i | i | i | i | / | / | / | /
CCN1CCN(CC(=O)N/N=C/c2cc(Br)cs2)CC1 | i | i | i | i | i | / | / | / | /
Cc1ccc(/C=C/C(=O)c2ccc(O)cc2)cc1 | i | i | i | i | i | / | / | / | /
